Compounds with a hit are over-represented: about 3.5% of the library has one in this group of screens.
MrgX1 antag = antagonists of human MrgX1 receptor, primary screen, HEK293 cells, Fluo-4 calcium flux; Mas-related G-protein coupled receptor member X1 (Homo sapiens), Q96LB2; BAM8-22 antagonism; active compounds read low; B-score at 10 µM; 310,000 compounds, 1.3% hits; AID 588676, 2011;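 active = calcium-response B-score plate-corrected more than 3 library SD below zero, starting fluorescence within 5 deviations, no agonist response on first addition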;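 note: peak minus trough fluorescence over baseline after final BAM8-22 challenge near maximal dose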
Target sequence (Q96LB2 whole entry, looked up): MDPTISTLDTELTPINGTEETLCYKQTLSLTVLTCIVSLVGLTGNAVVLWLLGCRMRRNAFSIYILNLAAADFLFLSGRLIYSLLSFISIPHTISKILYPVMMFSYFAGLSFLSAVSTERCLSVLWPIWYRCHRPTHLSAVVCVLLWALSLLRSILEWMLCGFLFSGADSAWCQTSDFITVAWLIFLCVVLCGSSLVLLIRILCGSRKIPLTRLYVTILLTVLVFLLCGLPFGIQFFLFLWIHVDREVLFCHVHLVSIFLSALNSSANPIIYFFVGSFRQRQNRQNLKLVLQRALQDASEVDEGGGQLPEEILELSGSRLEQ
RGS4 pot = RGS4 potentiators or activators, primary screen, cell-based, HEK293 M3R inducible RGS4, calcium flux | carbachol calcium flux Fluo4; active compounds read low | B-score at 10 µM | 310,000 compounds, 0.92% hits;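 active = B-score of the integrated calcium signal more than 4 SD below the library mean, with starting fluorescence not abnormally high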;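 note: negative B-score means reduced calcium response which marks RGS4 activation or potentiation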
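Reagent: ECmax carbachol challenge; Test system: M3R-expressing HEK293 line, RGS4 induced by doxycycline; Schedule: overnight RGS4 induction, 30 min dye load 37 °C, 20 min compound RT; Detection: calcium dye Fluo4 fluorescence; Read-out: Agonist-evoked peak-minus-minimum fluorescence over baseline, integrated ratio, B score.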
MrgX1 agonist = agonists of human MrgX1 receptor, primary screen, HEK293 cells, Fluo-4 calcium flux; Mas-related G-protein coupled receptor member X1 (Homo sapiens), Q96LB2; Fluo-4 calcium fluorescence, agonist mode; active compounds read high; B-score at 10 µM; 310,000 compounds, 0.44% hits;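 active = calcium response B-score plate-corrected fluorescence ratio at least 3 library SD, with starting fluorescence B-score inside 5 SD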
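Material: MrgX1-expressing HEK293 cells; input: 15,000 cells per well; doses: test compound given as first of three sequential additions; schedule: overnight plating before 1 h dye loading; technique: Fluo-4 NW calcium-flux fluorescence, kinetic read; evaluation: baseline-normalised fluorescence change ratio, B-scored; control set: plate-wise positive and negative controls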
MrgX1 PAM = positive allosteric modulators of MrgX1, primary screen, HEK293 cells, Fluo-4 calcium flux; Mas-related G-protein coupled receptor member X1 (Homo sapiens), Q96LB2; FDSS; active compounds read high; B-score at 10 µM; 310,000 compounds, 0.63% hits;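 active = plate-corrected calcium response at least 3 library SD above typical, normal starting fluorescence, not activating the receptor alone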;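 note: compound read alongside a low EC10 to EC30 dose of BAM8-22 agonist; peak minus trough fluorescence over baseline measured at the second addition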
RGS4 block = RGS4 inhibitors, primary screen, cell-based, HEK293 M3R inducible RGS4, calcium flux. Fluo-4 calcium flux; active compounds read high; triggered by carbachol at its EC20. B-score at 10 µM. 310,000 compounds, 0.45% hits. AID 463165, 2010;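 active = B-score, a plate-corrected calcium signal, over three deviations above library mean, with baseline fluorescence within five deviations of library mean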;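 note: RGS4 expression induced by doxycycline in cells with stable M3 receptor; B-score is computed from the integrated fluorescence ratio over baseline after carbachol; higher B-score means a larger calcium signal and so more RGS4 inhibition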
Target sequence (P49798 whole entry, looked up): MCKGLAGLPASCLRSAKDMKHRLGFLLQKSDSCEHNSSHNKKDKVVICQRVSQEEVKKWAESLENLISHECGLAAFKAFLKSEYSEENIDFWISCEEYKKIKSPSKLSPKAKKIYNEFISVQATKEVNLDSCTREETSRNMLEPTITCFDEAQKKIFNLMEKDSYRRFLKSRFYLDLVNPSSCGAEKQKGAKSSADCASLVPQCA
MrgX1 allo conf = MrgX1 positive allosteric modulators, duplicate retest, confirmation, HEK293 cells, Fluo-4 calcium flux; shares compounds with MrgX1 PAM; Fluo-4 calcium fluorescence, FDSS; activation (ratio percentage), % at 10 µM; 1,200 compounds, 13% hits; AID 602413, 2012;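 active = ratio at least 3 SD above the weak peptide control, stable starting fluorescence, no direct agonism earlier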;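 note: compound followed by low BAM8-22 agonist challenge near EC20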
HEK293 Ca flux = nonspecific calcium signal in parental HEK293, confirmation, counter-screen for MrgX1 antagonist project, parental HEK293 cells, Fluo-4 calcium flux; fluorescence ratio F(max-min)/F0 at 10 µM; Fluo-4 calcium fluorescence, FDSS; AID 624111, 2012; 4,000 compounds, 2% hits; shares compounds with MrgX1 antag;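 active = duplicate-averaged calcium fluorescence ratio at least three times the standard deviation of buffer wells, a nonspecific response in parental cells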
HEK293 Ca counter = calcium response in parental HEK293 cells, primary screen, counter-screen for MrgX1 allosteric activator project, cell-based, Fluo-4 calcium flux, duplicate | shares compounds with MrgX1 antag | Fluo-4 fluorescence ratio; active compounds read high | fluorescence ratio F(max-min)/F0 at 10 µM | 4,000 compounds, 0.4% hits;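 active = calcium fluorescence ratio, averaged over duplicates, at least 3 SD of the buffer-well ratio, meaning a nonspecific response in receptor-free cells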;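 note: untransfected parental HEK293 lacking MrgX1 used as counterscreen for MrgX1 allosteric activators; fluorescence change taken during the second addition on a kinetic imager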
HEK293 Ca cntr2 = calcium response in parental HEK293 cells, primary screen, counter-screen for MrgX1 agonist project, cell-based, Fluo-4 calcium flux, duplicate, agonist mode | shares compounds with MrgX1 antag | fluorescence ratio F(max-min)/F0 at 10 µM | Fluo-4 calcium fluorescence (FDSS); active compounds read high | 4,000 compounds, 8.7% hits;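 active = calcium fluorescence ratio at least three times the spread of buffer wells, meaning a non-specific response in parental cells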
* hit, by the source's call; i = inactive; / = not tested or not shown.

SMILES	MrgX1 antag	RGS4 pot	MrgX1 agonist	MrgX1 PAM	RGS4 block	MrgX1 allo conf	HEK293 Ca flux	HEK293 Ca counter	HEK293 Ca cntr2
COc1cc(-c2nc3cc(C)ccn3c2NC2CCCCC2)ccc1-c1ccc(C(C)=O)cc1	i	i	i	i	i	/	/	/	/
CCCc1ccc(OCC(=O)Nc2cc(S(=O)(=O)CC)ccc2O)cc1	i	i	i	24*	i	i	i	i	i
COc1cccc(N2CCN(c3ccc4nnc(CCC(=O)Nc5ccc(OC)c(OC)c5)n4n3)CC2)c1	i	i	i	i	i	/	/	/	/
COc1ccc2[nH]c(=O)c(CN(Cc3cccnc3)Cc3nnnn3CC3CCCO3)cc2c1 (stereo not drawn)	i	i	i	26*	i	i	i	i	i
CC1CC1C(=O)OCC(=O)Nc1ccccc1Oc1ccccc1 (stereo not drawn)	i	i	i	12*	i	i	i	i	i
C/C(=N\NC(=O)c1ccc(Cl)c(S(=O)(=O)Nc2ccccc2Cl)c1)c1ccncc1	i	i	i	21*	i	i	i	i	i
Cc1cc(NC(=O)CSc2nnc(-c3ccco3)n2Cc2ccco2)no1	i	i	i	i	i	/	/	/	/
c1ccc(-c2csc(-c3cccnc3)n2)cc1	i	i	i	14*	i	i	i	i	i
CC1=C(C#N)C(c2ccoc2)C(C(=O)OCc2ccccc2)=C(N)S1 (stereo not drawn)	i	i	i	i	i	/	/	/	/
O=c1c2ccccc2c2ccccc2c(=O)n1CC1CCCO1 (stereo not drawn)	i	i	i	9.2*	i	i	i	i	i
CCCCCCn1c(C(C)NC(=O)c2ccco2)nc2ccccc21 (stereo not drawn)	i	i	i	18*	i	i	i	i	i
CC(=O)ONC(=Nc1ccccc1)c1nonc1N	i	i	i	i	i	/	/	/	/
CC12COC3(C(=O)Nc4ccc(Cl)cc4)CC1CCC32C (stereo not drawn)	i	i	i	31*	i	8.2%*	i	i	i
CCN(CC)C(=O)c1cc2sc3ccccc3c2s1	i	i	i	9.1*	i	i	i	i	i
CCN(CC(=O)Nc1cc(Cl)ccc1OC)CC(=O)NC1CCS(=O)(=O)C1 (stereo not drawn)	i	i	i	i	i	/	/	/	/
N#CC1=C(N)OC2=C(CCc3ccccc32)C1c1ccccc1 (stereo not drawn)	i	i	i	9.7*	i	i	i	i	i
COCCCN(C(=O)CCOc1ccccc1C)c1c(N)n(Cc2ccccc2)c(=O)[nH]c1=O	i	i	i	i	i	/	/	/	/
CCOc1cc(-c2cc(-c3ccc(C)o3)nc(N)c2C#N)ccc1O	i	i	i	i	i	/	/	/	/
O=C(CN1CCN(C(=O)N2CCCCC2)CC1)Nc1ccc(F)cc1	i	i	i	i	i	/	/	/	/
COC(=O)c1cc(Sc2c(Cl)cccc2Cl)ccn1	i	i	i	46*	i	20%*	i	i	i
CC(C)Sc1nc(N)nc(-c2cccs2)c1C#N	i	i	i	9.1*	i	i	i	i	i
O=C(NCCN1CCOCC1)c1cc2ccccc2o1	i	i	i	i	i	/	/	/	/
O=C(c1ccc(Br)cc1)N(c1ccccn1)C1CCCCC1	i	i	i	19*	i	i	i	i	i
O=C(COC(=O)c1ccc(O)cc1)Nc1cccc(S(=O)(=O)N2CCCCC2)c1	i	i	i	i	i	/	/	/	/
COc1ccc(-c2cc(C(=O)Nc3c(C)n(C)n(-c4ccccc4)c3=O)c3ccccc3n2)c(OC)c1	i	i	i	i	i	/	/	/	/
SMILES	MrgX1 antag	RGS4 pot	MrgX1 agonist	MrgX1 PAM	RGS4 block	MrgX1 allo conf	HEK293 Ca flux	HEK293 Ca counter	HEK293 Ca cntr2
c1ccc(Cc2c[nH]c3ccccc23)cc1	i	i	i	6.6*	i	i	i	i	i
COc1ccc(CC(=O)Nc2ccccc2-c2ccccc2)cc1OC	i	i	i	i	i	/	/	/	/
CCOc1ccc(-c2c(C(=O)N/N=C/c3sccc3C)nnn2-c2nonc2N)cc1	i	i	i	i	i	/	/	/	/
O=C(O)CCC(=O)Nc1ccccc1C(=O)N1CCN(c2ccc(Cl)cc2)CC1	i	i	i	i	i	/	/	/	/
COC(=O)c1ccccc1NC(=O)Cn1cc2c(n1)CCC(C)C2 (stereo not drawn)	i	i	i	23*	i	i	i	i	i
C=CCSc1nc(O)c(C2OC(=O)c3c2ccc(OC)c3OC)c(=O)n1-c1ccccc1 (stereo not drawn)	i	i	i	31*	i	i	i	i	i
C/C(=N\NC(=O)c1cc2ccccc2cc1O)c1cc2ccccc2o1	i	i	i	22*	i	i	i	i	i
O=C(c1ccc(Br)cc1)N1CCN(Cc2ccccc2)CC1	i	i	i	6.5*	i	i	i	i	i
Cc1cc(C(=O)NCc2ccccc2Cl)n(-c2ccccc2)n1	i	i	i	9.3*	i	i	i	i	i
O=C1Nc2ccccc2C1=Nc1cccc([N+](=O)[O-])c1	i	i	i	i	i	/	/	/	/

Screens (PubChem BioAssay)
